Screening data: PubChem BioAssay, The Scripps Research Institute Molecular Screening Center
Rows were chosen to be rich in hits. Some 1.9% of all compounds tested hit in one or more screens of this group.
M5 antag: antagonists of human muscarinic M5 receptor (CHRM5); AID 624040; inhibition, % at 3 µM; CHO-hM5 cells, Fluo-8 calcium fluorescence, ACh EC80; 360,000 compounds, 0.59% hits;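 active = inhibition above a per-plate cutoff, the mean of that plate's test compounds plus 3 SD, cut at about 27% in these data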;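 note: 0% = acetylcholine EC80 with DMSO and 100% = DMSO without agonist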
Target sequence (P08912 whole entry, looked up): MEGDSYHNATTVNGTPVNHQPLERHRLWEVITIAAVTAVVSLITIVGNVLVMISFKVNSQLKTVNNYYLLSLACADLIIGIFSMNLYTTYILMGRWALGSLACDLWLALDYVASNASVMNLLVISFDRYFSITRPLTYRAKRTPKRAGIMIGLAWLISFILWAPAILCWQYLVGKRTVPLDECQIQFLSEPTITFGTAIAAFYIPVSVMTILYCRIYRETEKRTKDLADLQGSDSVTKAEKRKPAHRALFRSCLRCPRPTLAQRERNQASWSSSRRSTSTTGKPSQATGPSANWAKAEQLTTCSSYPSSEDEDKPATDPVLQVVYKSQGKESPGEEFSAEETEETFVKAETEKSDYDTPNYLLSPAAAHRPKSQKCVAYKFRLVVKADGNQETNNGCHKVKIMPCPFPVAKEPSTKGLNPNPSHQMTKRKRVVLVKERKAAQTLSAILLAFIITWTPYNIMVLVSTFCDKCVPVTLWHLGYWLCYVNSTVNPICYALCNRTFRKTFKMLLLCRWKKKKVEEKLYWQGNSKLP
M5 PAM: positive allosteric modulators of human muscarinic M5 receptor; 360,000 compounds, 0.3% hits; activation, % at 3 µM; AID 624038; P08912; CHO-K1 hM5, Fluo-8 calcium, ACh EC20 PAM; 0% = ACh EC20, 100% = ACh EC100;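 active = activation above the run cutoff, the mean activation of all test compounds plus 3 SD, cut at about 18% in these data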
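Assay system – human M5 receptor in CHO-K1 cells · Read-out – % activation, ACh-normalized · Technique – Fluo-8 calcium fluorescence · Dosing – single-point, 3 µM nominal · Incubation – Fluo-8 loading 80 min at 37 °C plus 30 min room temperature · Repeats – singlicate, one well per test compound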
M5 ag: agonists of human muscarinic M5 receptor (CHRM5); activation, % at 3 µM; P08912; 360,000 compounds, 0.19% hits; CHO-K1 hM5 cells, Fluo-8 calcium fluorescence; 0% DMSO wells, 100% maximal acetylcholine response;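 active = activation above the run's mean over test compounds plus 3 SD, cut at about 23% in these data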;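 note: signal is peak over basal fluorescence ratio across the kinetic read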
CHRM4 agonist: CHRM4 agonism in calcium assay | P08173 | CHO-K1 hM4/Gqi5, Fluo-8 calcium fluorescence; vehicle 0%, full acetylcholine response 100% | activation, % at 3 µM | 360,000 compounds, 0.14% hits;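 active = activation above the run mean over all test wells plus 3 SD, cut at about 32% in these data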;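 note: peak over basal fluorescence ratio per well then scaled between controls; 0% = DMSO wells and 100% = acetylcholine at EC100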
M4 PAM: CHRM4 positive allosteric modulation. activation, % at 3 µM. AID 624126. 360,000 compounds, 0.4% hits. P08173. CHO-K1 hM4/Gqi5, Fluo-8 calcium fluorescence, ACh EC20; 0% = ACh EC20, 100% = maximal ACh;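 active = activation above its plate's cutoff, the mean activation of sample wells plus 3 SD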
M4 antag: blocks acetylcholine activation of human M4 receptor; 360,000 compounds, 0.73% hits; P08173; CHO-hM4 cells, ACh EC80, Fluo-8 calcium fluorescence; inhibition, % at 3 µM;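 active = inhibition above its plate's cutoff, the mean inhibition of sample wells plus 3 SD, cut at about 27% in these data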;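 note: 0% = acetylcholine EC80 with DMSO and 100% = DMSO without agonist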
An asterisk follows results filed as active; ! = not active in a repeat.

`COc1ccc(-c2nn(CCC#N)cc2C(=O)Nc2cccc(C(=O)O)c2)cc1[N+](=O)[O-]` gave M5 antag 7, M5 PAM 1, M5 ag -2, CHRM4 agonist 0, M4 PAM 8 and M4 antag -10.
For O=C(NCc1ccc2c(c1)OCO2)c1nc(S(=O)(=O)Cc2ccccc2F)ncc1Cl the results were M5 antag 16, M5 PAM -3, M5 ag -4, CHRM4 agonist 9, M4 PAM -10 and M4 antag 38*.
For CN1CCS/C1=C\C=C1/SC(=S)N(CC(=O)O)C1=O the results were M5 antag 12, M5 PAM -14, M5 ag 49*, CHRM4 agonist 26, M4 PAM -1 and M4 antag 8.
Screening Cc1ccc(N(C(=O)c2csnn2)C(C(=O)NC(C)(C)C)c2cccnc2)cc1 (stereo not drawn) returned M5 antag 12, M5 PAM 1, M5 ag 0, CHRM4 agonist 1, M4 PAM -2 and M4 antag -3.
`Cc1occc1-c1nnc(SCC(=O)Nc2nc(C(C)(C)C)cs2)o1` gave M5 antag 30*, M5 PAM -23, M5 ag 6, CHRM4 agonist 22, M4 PAM -9 and M4 antag 19.
Screening Cc1cccc(NC(=O)COC(=O)CCc2c[nH]c3ccccc23)c1C returned M5 antag -8, M5 PAM 3, M5 ag 2, CHRM4 agonist 2, M4 PAM 22* and M4 antag -21.
For CC1=NN(C(=O)CSCc2ccccc2)C(O)(c2ccc(Cl)cc2)C1 (stereo not drawn) the results were M5 antag 3, M5 PAM 4, M5 ag -4, CHRM4 agonist 1, M4 PAM 4 and M4 antag -3.
CCN=C(NCC)SC1CC(=O)N(c2ccc(OC)cc2)C1=O (stereo not drawn) was read as M5 antag 17, M5 PAM -22, M5 ag 7, CHRM4 agonist 30, M4 PAM -9 and M4 antag 19.
`CC(C)C[C@H]1CNC(=O)C(=O)N1C[C@H]1CCCN1C[C@H](CC(C)C)N1C[C@H](Cc2ccccc2)N(CCc2ccccc2)C(=O)C1=O` gave M5 antag -3, M5 PAM -6, M5 ag -2, CHRM4 agonist 0, M4 PAM 6 and M4 antag -20.
`CCC1C(c2ccccc2)=CCC(C(=O)O)C1C` (stereo not drawn) gave M5 antag -1, M5 PAM 16, M5 ag 0, CHRM4 agonist 2, M4 PAM 17 and M4 antag 1.
For O=C(NCc1ccccc1)C(CCc1ccccc1)n1c(=O)c(-c2ccccc2)nc2ccccc21 (stereo not drawn) the results were M5 antag -15, M5 PAM 20*, M5 ag 1, CHRM4 agonist 4, M4 PAM 4 and M4 antag 5.
Cc1ccc(-n2nnnc2-c2ccco2)cc1 was read as M5 antag 4, M5 PAM 10, M5 ag -5, CHRM4 agonist 0, M4 PAM -2 and M4 antag 3.
CCN(CC)c1ccc(/C=C/c2cc(-c3ccccc3)c3ccccc3n2)cc1 was read as M5 antag 20, M5 PAM -5, M5 ag 9, CHRM4 agonist 24, M4 PAM -5 and M4 antag 31*.
`CCCCn1nnnc1C(c1ccnc2ccccc12)N1CCN(C/C=C/c2ccccc2)CC1` (stereo not drawn) gave M5 antag 37*, M5 PAM -22, M5 ag -8, CHRM4 agonist 1, M4 PAM -14 and M4 antag 23.
For CC(=O)c1cccc(NC(=O)Nc2ccc3c(c2)N(C)C(=O)CS3)c1 the results were M5 antag 30*, M5 PAM -16, M5 ag 8, CHRM4 agonist 26, M4 PAM -24 and M4 antag 22.
Screening CCOC(=O)COc1ccc(S(=O)(=O)N2CCN(c3ccccc3F)CC2)cc1 returned M5 antag 6, M5 PAM -5, M5 ag 4, CHRM4 agonist 2, M4 PAM -6 and M4 antag 1.
Screening C=CCN(C(=O)c1ccccn1)C(C(=O)NCc1ccccc1)c1ccccc1F (stereo not drawn) returned M5 antag 7, M5 PAM -5, M5 ag 5, CHRM4 agonist 8, M4 PAM -6 and M4 antag 5.
For Cc1c(N2C(=O)SC(CC(=O)O)C2=O)c(=O)n(-c2ccccc2)n1C (stereo not drawn) the results were M5 antag -2, M5 PAM 20*, M5 ag -3, CHRM4 agonist 1, M4 PAM 6 and M4 antag -2.
O=C(Nc1ccc2c(c1)OCCO2)c1ccccc1 was read as M5 antag 16, M5 PAM -10, M5 ag 1, CHRM4 agonist 21, M4 PAM -14 and M4 antag 29*.
O=C(OCc1cn([C@H]2CN(Cc3cccs3)[C@@H](c3ccc(Cl)cc3)C[C@@H]2O)nn1)c1ccccc1 was read as M5 antag 0, M5 PAM -1, M5 ag 2, CHRM4 agonist 0, M4 PAM 5 and M4 antag -7.
Screening O=C1CSC(c2ccccc2)N1c1ccc([N+](=O)[O-])cc1 (stereo not drawn) returned M5 antag 19, M5 PAM -15, M5 ag -22, CHRM4 agonist 0, M4 PAM -14 and M4 antag 33*.
C[C@@H]1CN([C@H](C)CO)C(=O)CCCn2nncc2CO[C@@H]1CN(C)C(=O)Nc1ccc(N2CCCCC2)cc1 was read as M5 antag 7, M5 PAM -3, M5 ag 0, CHRM4 agonist 0, M4 PAM -2 and M4 antag 6.
C[C@H](CO)N1C[C@H](C)[C@@H](CN(C)S(C)(=O)=O)Oc2ccc(NC(=O)Nc3ccccc3)cc2C1=O was read as M5 antag 0, M5 PAM 22*, M5 ag 2, CHRM4 agonist 3, M4 PAM 4 and M4 antag -2.
`O=C(Cn1ccccc1=S)c1ccc(Cl)c(Cl)c1` gave M5 antag 16, M5 PAM -13, M5 ag -8, CHRM4 agonist 2, M4 PAM -3 and M4 antag -1.
COC(/C(=N/O)c1ccc(Cl)cc1)c1ccccc1 (stereo not drawn) was read as M5 antag 29*, M5 PAM -20, M5 ag -5, CHRM4 agonist 5, M4 PAM -15 and M4 antag 28*.
Screening Cc1cccc(C)c1NC(=O)COC(=O)c1cccc2c1C(=O)c1ccccc1C2=O returned M5 antag 1, M5 PAM -9, M5 ag 1, CHRM4 agonist 3, M4 PAM -6 and M4 antag 5.
